This note sets out measurements from ChEMBL document CHEMBL2062525, “Substituted 3-(5-imidazo[2,1-b]thiazolylmethylene)-2-indolinones and analogues: synthesis, cytotoxic activity, and study of the mechanism of action” (J Med Chem, 2012).

Each structure is given as a SMILES string. Counter-ions that a name gives are not always drawn.

Type in all cases: functional
A short description of assay [1]: Cytotoxicity against human renal cancer cells after 48 hrs. As to conditions: Cancer cell lines. The procedure, abridged:
(§1)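 NCI 60-cell panel subpanel lines; compounds first screened at a single 10−5 M, then those passing threshold tested in five-concentration assay over 10−9 to 10−4 M (some to 10−3 M), 48 h exposure. Growth relative to untreated control measured as cell protein; GI50, TGI and LC50 derived; some values are means of two experiments.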

A short description of assay [2]: Cytotoxicity against human ovarian cancer cells after 48 hrs. As to conditions: Cancer cell lines. The procedure, abridged: as §1
Assay [3] in a line: Cytotoxicity against human melanoma cells after 48 hrs. The note with it: Melanoma cell. In a few lines:
as §1

Assay [4] can be described thus: Cytotoxicity against human leukemia cells after 48 hrs. As to conditions: Leukemia cell. In a few lines:
(§2)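 NCI 60-cell panel (subpanels include leukemia and prostate). […] Percent growth relative to untreated control; some repeats averaged over two experiments.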

In the next assay the test system is NSCLC. In words: Cytotoxicity against human NSCLC cells after 48 hrs. In a few lines: as §1
A short description of assay [5]: Cytotoxicity against human CNS cancer cells after 48 hrs. The note with it: Cancer cell lines. In a few lines:
as §1

The nature of assay [6]: Cytotoxicity against human breast cancer cells after 48 hrs. The note with it: Cancer cell lines. In a few lines:
as §1

A short description of assay [7]: Cytotoxicity against human COLON cells after 48 hrs. In a few lines: as §1
Assay [8] can be described thus: Cytotoxicity against human prostate cancer cells after 48 hrs. The note with it: Cancer cell lines. In a few lines:
as §2

Broadly, the GI50 is the concentration that inhibits growth by half. High values mean lower sensitivity of the cells, low ones greater sensitivity of the cells. As usually defined, the TGI is the concentration at which net growth stops. With `Cc1ccc(-c2nc3sc(C)cn3c2/C=C2/C(=O)Nc3cc(C)c(O)cc32)cc1`, the GI50 in assay [1] is 18.2 µM; in assay [2], 10.5 µM; in assay [3] it was 33.9 µM; in assay [4], 52.5 µM; in the assay on NSCLC it was 18.6 µM; in assay [5], 11.8 µM. Further, the GI50 in assay [6] turned out to be 12.6 µM; in assay [7] it was 60.3 µM; in assay [8], 21.4 µM. Moreover, the concentration for total growth inhibition (TGI) is 63.1 µM in assay [2], 72.4 µM in the assay on NSCLC, 91.2 µM in [5] and 63.1 µM in [6].

`COc1ccc2c(c1)/C(=C\c1c(-c3ccc(C)cc3)nc3sc(C)cn13)C(=O)N2C`: the GI50 in [1] was found to be 4.79 µM; in assay [2] it was 56.2 µM; in [3], 52.5 µM; in assay [4] it was 4.37 µM; in the assay on NSCLC it was 14.8 µM; in [5] it was 39.8 µM. In addition, the concentration for 50% growth inhibition (GI50) in [6] was 12.9 µM; in assay [7] it was 6.03 µM; in assay [8], 5.37 µM. The total growth inhibition concentration (TGI) in assay [1] stood at 70.8 µM; in [4], 56.2 µM; in the assay with NSCLC, 85.1 µM; in [6], 72.4 µM; in assay [7] it was 33.1 µM.

What is called LC50 is the concentration lethal to half of the exposed cells or organisms. A lower LC50 goes with greater toxicity. Take `O=C1Nc2ccccc2/C1=C\c1c(-c2ccccn2)nc2sccn12`: the GI50 came to 2.34 µM in assay [1]; 2.88 µM in [2]; 2.45 µM in assay [3]; 0.35 µM in assay [4]; 1.58 µM with NSCLC; 0.81 µM in assay [5]. The GI50 in [6] came out at 0.59 µM; in assay [7], 0.49 µM; in assay [8] it was 1.02 µM. In addition, the TGI in assay [1] is 95.5 µM; in assay [2], 37.1 µM; in assay [3] it was 91.2 µM; in assay [4], 14.8 µM; in the assay with NSCLC, 70.8 µM; in assay [5], 20.9 µM. The TGI in assay [6] is 36.3 µM; in [7] it was 52.5 µM. For the same compound, in [2], the LC50 (concentration killing 50% of starting cells) turned out to be 91.2 µM. In [5], this compound gave a median lethal concentration (LC50) of 89.1 µM.

Turning to `CC[C@]1(O)C[C@H]2CN(CCc3c([nH]c4ccccc34)[C@@](C(=O)OC)(c3cc4c(cc3OC)N(C=O)[C@H]3[C@@](O)(C(=O)OC)[C@H](OC(C)=O)[C@]5(CC)C=CCN6CC[C@]43[C@@H]65)C2)C1` [VINCRISTINE SULFATE], the concentration for 50% growth inhibition (GI50) was 0.32 µM in assay [1]; 0.32 µM in assay [2]; 0.16 µM in assay [3]; 0.1 µM in assay [4]; 0.25 µM in the assay with NSCLC; 0.13 µM in assay [5]. Moreover, the GI50 was 0.32 µM in assay [6], 0.1 µM in [7] and 0.13 µM in [8]. This compound showed a TGI in assay [7] of 3.98 µM.

As to `Cc1ccc(-c2nc3sc(C)cn3c2/C=C2/C(=O)N(C)c3ccccc32)cc1`, the GI50 in assay [1] was determined as 15.1 µM; in assay [2], 32.4 µM; in [3], 17.4 µM; in assay [4], 7.08 µM; with NSCLC it was 24 µM; in assay [5], 19.1 µM. Also, the concentration for 50% growth inhibition (GI50) in assay [6] was 13.5 µM; in assay [7], 20.4 µM; in [8], 6.46 µM. Besides, the total growth inhibition concentration (TGI) in [1] worked out at 85.1 µM; in [2], 89.1 µM; in assay [3] it was 87.1 µM; in assay [4], 63.1 µM; in the assay with NSCLC it was 89.1 µM; in [5] it was 75.9 µM. In assay [6], this compound gave a TGI of 75.9 µM.

Consider `COc1cc(-c2nc3sc(C)cn3c2/C=C2/C(=O)Nc3ccccc32)c(Br)c(OC)c1OC`, for which the GI50 in assay [1] was found to be 30.9 µM; in [2], 39.8 µM; in [3], 29.5 µM; in [4] it was 36.3 µM; in the assay with NSCLC it was 32.4 µM; in [5], 23.4 µM. The concentration for 50% growth inhibition (GI50) in assay [6] turned out to be 19.1 µM; in assay [7] it was 26.3 µM; in assay [8], 30.2 µM. For the same compound, the total growth inhibition concentration (TGI) in assay [1] was 75.9 µM; in assay [2], 85.1 µM; in assay [3], 85.1 µM; in the assay on NSCLC, 89.1 µM; in assay [5], 55 µM; in [6], 63.1 µM. Further, the figures for the total growth inhibition concentration (TGI) in assay [7] and in assay [8] were 75.9 µM and 85.1 µM, respectively.
